Assay results from different studies.
Lines come from different studies, so protocols differ.
FGFR3: Fibroblast growth factor receptor 3 (FGFR3, Homo sapiens, UniProt P22607)
FGFR3 G697C: Fibroblast growth factor receptor 3 (FGFR3, Homo sapiens, UniProt P22607, G697C)

SMILES	target	effect on	mode	method	tested at	quantity	result
COc1ccc2oc(-c3ccc4nc(N)oc4c3)c/c(=N\c3ccccc3NC(=O)CCN)c2c1	FGFR3	binding			1 µM	remaining binding	107%
C1=C/COCc2cc(ccc2OCCN2CCCC2)Nc2nccc(n2)-c2cccc(c2)COC/1	FGFR3 G697C	binding			0.1 µM	remaining binding	100%
CCCCC(=O)Nc1ccc(-c2ccc3ncn(CCC)c(=O)c3c2)cn1	FGFR3	binding		competition with immobilised ligand	0.5 µM	remaining binding	96%
Cc1ccc(NC(=O)c2ccnc(C(F)(F)F)c2)cc1-c1cc(OCCO)nc(N2CCOCC2)c1	FGFR3	binding		competition with immobilised ligand	1 µM	remaining binding	90%
C#Cc1cnc(Nc2ccnc(CO)c2)nc1Nc1ccccc1S(C)(=O)=NC#N (stereo not drawn)	FGFR3	cell-free assay			1 µM	remaining signal	28%
C=CC(=O)N1CCC([C@@H]2CCNc3c(C(N)=O)c(-c4ccc(Oc5ccccc5)cc4)nn32)CC1	FGFR3 G697C	cell-free assay			1 µM	inhibition	14%
C[C@H]1CC[C@H](n2c3cnccc3c3cnc(Nc4ccc5c(n4)CCN(C(=O)CO)C5)nc32)CC1	FGFR3	cell-free assay		competition with immobilised ligand	1 µM	remaining binding	100%
N#Cc1ccc(NC(=O)Nc2ccccc2)cc1	FGFR3	cell-free assay		competition with immobilised ligand	25 µM	remaining binding	100%
CO[C@@H]1[C@H](N(C)C(=O)c2ccccc2)C[C@H]2O[C@]1(C)n1c3ccccc3c3c4c(c5c6ccccc6n2c5c31)C(=O)NC4	FGFR3	enzyme activity	inhibitor		1 µM	inhibition	3%
